T cell modulator: modulates CD8 T cell binding to vesicles; 2C CD8+ T cell-vesicle binding, flow cytometry; hits give low values; response (vesicle binding), % at 7 µM; 0.068% of 330,000 active; AID 2052;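 active = response, share of CD8 T cells binding vesicles, and their 90th percentile fluorescence all below set limits, cut at about 80% in these data, passing the limit was not always enough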;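 note: values below 100% mean blocked vesicle binding to the CD8+ T cells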
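Benchmarks: naked versus QL9-loaded vesicles / Assay system: purified 2C TCR transgenic mouse naive CD8+ T cells / Technique: high-throughput flow cytometry with anti-B7-1 and anti-CD8 staining / Timing: Cell–vesicle co-incubation 1.5 h at 37 °C, staining 20 min on ice / Read-out: percent CD8+ FL2 mean versus row control / Probe or stimulus: QL9-loaded Drosophila micro-vesicles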
Glyco luc inh: N-linked glycosylation inhibition; D54 ERlucT glycosylation luciferase reporter, 24 h; percent of 100 nM tunicamycin response; reporter increase, % at 12.5 µM; 0.23% of 360,000 active;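 active = mean luciferase reporter signal, scaled so untreated is 0 and the glycosylation-blocking control 100, at or above a set limit in every replicate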;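 note: luciferase carries N-glycosylation sites so blocking glycosylation raises the light; 0% = median of neutral control wells and 100% = median of 100 nM tunicamycin wells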
ALR inh: blocks human ALR sulfhydryl oxidase activity; purified ALR, DTT oxidation, H2O2 HRP-luminol luminescence; inhibition, % (concentration not given with the values); 3.8% of 290,000 active; AID 485317;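 active = mean replicate inhibition above about 79%, with every replicate also reaching it, limit read from the data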
Target sequence (P55789 whole entry, looked up): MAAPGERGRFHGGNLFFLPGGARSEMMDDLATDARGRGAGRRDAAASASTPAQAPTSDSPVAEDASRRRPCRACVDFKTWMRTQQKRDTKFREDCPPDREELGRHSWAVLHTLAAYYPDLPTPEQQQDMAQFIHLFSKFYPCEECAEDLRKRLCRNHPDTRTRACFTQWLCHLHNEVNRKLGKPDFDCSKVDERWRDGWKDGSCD
An asterisk follows results filed as active; i = inactive; ? = inconclusive; . = not tested or not shown. Shown is part of a subset that was picked to be rich in hits.

SMILES	T cell modulator	Glyco luc inh	ALR inh
CCCCCOc1ccc(Br)cc1CSC(=N)N	.	7	.
CCCn1c2ccc(/C(C)=N\O)cc2c2cc(/C(C)=N/O)ccc21	554	7	98*
Cc1ccc(S(=O)(=O)NCCc2cn3nc(C)c(C)nc3n2)cc1C	427	0	-10
CCN(C(=O)COC(=O)c1cncc(Br)c1)C1CCS(=O)(=O)C1 (stereo not given)	462	-1	2
O=C(NC1CCN(C(=O)c2cccs2)CC1)c1ccccc1	260	-1	2
C=CCn1c(SCc2ccc(C(=O)O)cc2)nc2sc(C)c(C)c2c1=O	506	4	99*
O=C(CSc1ccccc1C(=O)O)c1ccc(Cl)cc1	349	-5	13
C/C(N=Nc1nc2ccccc2s1)=N\Nc1ccccc1O	i	-7	.
COc1ccc(C(=O)N/N=C/c2sc3ccccc3c2O)cc1	560	-11	81*
CC(C)C1C(=O)N(Cc2cn(CC3CCCCC3)nn2)CCS(=O)(=O)N1Cc1ccc(-c2cccc(CO)c2)cc1 (stereo not given)	.	0	.
Cc1ccc(NC(=O)CSc2ncc(S(=O)(=O)c3ccccc3)c(=O)[nH]2)cc1C	0	3	100*
COc1ccc(-n2c(SCC(=O)Nc3ccccc3OC)nc(O)c(Cc3ccccc3)c2=O)cc1	80	1	4
CCOc1ccc(NC(=O)CSc2nc(=O)n(Cc3ccccn3)c3c2CCC3)cc1	161	-3	?
COCCCNC(=O)CCC(=O)NNc1nc2ccccc2c2nc(C)nn12	241	0	4
CCn1ccnc1C(O)c1ccc(N(C)C)cc1 (stereo not given)	584	1	99*
COc1cc(C(=O)N/N=C/c2ccc3c(c2)c2ccccc2n3C)ccc1O	314	34*	100*
O=C(NCCSc1c[nH]c2ccccc12)c1ccc(Br)o1	898	1	47
COc1ccc(CNC(=O)c2cccc(NC(=O)CC3SC(N4CCCCC4)=NC3=O)c2)cc1 (stereo not given)	216	-4	-12
O=C(N/N=C/c1ccccn1)c1ccc(Br)cc1	145	14	-6
C[C@H](CO)N1C[C@H](C)[C@@H](CN(C)C(=O)NC2CCCC2)Oc2cc(Br)ccc2S1(=O)=O	.	-1	.
O=C1CCCN1CCC(=O)N1CCCC(Nc2ccc(F)c(F)c2)C1 (stereo not given)	285	1	18
CCCN1/C(=C2/SC(=S)N(CC)C2=O)C=Cc2ccccc21	370	-3	11
O=C(CSC1=NCCS1)Nc1nc2ccccc2s1	610	2	90*
CC(C)/C(=N\NS(=O)(=O)c1ccc(Br)cc1)c1cccs1	177	1	80*
CCCN(CC(=O)Nc1ccc(F)c(F)c1F)C(=O)CN1C(=O)NC2(CCCCC2)C1=O	.	0	.
SMILES	T cell modulator	Glyco luc inh	ALR inh
Cc1ccccc1OCc1n[nH]c(=S)n1-c1cccc(Cl)c1	459	1	.
O=C(CCCCC(=O)NNC(=O)COc1ccccc1)NNC(=O)COc1ccccc1	482	0	1
O=C1CC(N2CCc3ccccc32)C(=O)N1c1ccccc1 (stereo not given)	288	2	99*
C[C@@]12CCC[C@H](O1)[C@@H]([C@H](O)c1ccccc1)O2	321	0	5
CCC(c1nnnn1Cc1ccc2c(c1)OCO2)N1CCN(c2ccc(OC)cc2)CC1 (stereo not given)	146	-1	88*
COc1ccc(CCNCC(O)Cn2c3ccccc3c3ccccc32)cc1OC (stereo not given)	243	-6	-9
CCCCCCSc1nc(O)c(C2OC(=O)c3c2ccc(OC)c3OC)c(=O)n1-c1ccccc1 (stereo not given)	278	1	98*
Cc1nc(-c2ccccc2)cs1	230	3	-4
COc1ccccc1NS(=O)(=O)c1ccc(C)c(NC(=O)c2c(C)noc2C)c1	226	3	-6
CCN(c1ccc(OC)cc1)S(=O)(=O)c1ccc2c(c1)CCN2C(=O)CCC(=O)O	344	1	-2
COc1cccc2c1NC(C(=O)O)C1CC=CC21 (stereo not given)	72	2	81*
CCN(CC)C(=O)c1[nH]cnc1C(=O)NC1CCN(C(=O)OC(C)(C)C)CC1	295	4	-4
O=C(NCC(c1cccnc1)N1CCN(c2ccc(F)cc2)CC1)c1ccc(F)cc1 (stereo not given)	202	0	98*
CCN(CC)S(=O)(=O)c1ccc(C(=O)Nc2nnc(CSC)o2)cc1	209	4	91*
CC(C)(C)OC(=O)N1CCC(C(=O)Nc2cccc(C(=O)NCCCc3ccccc3)c2)CC1	.	1	.
CCc1noc(C)c1C(=O)N1CCC(CCC(=O)Nc2cccc(C)c2)CC1	463	0	-6
COc1cc(C)c(S(=O)(=O)N2CCOCC2)cc1C(C)C	338	4	2

Screens deposited in PubChem by several laboratories.
